# Assay results from different studies.
# Lines come from different studies, so protocols differ.
# HTR7: 5-hydroxytryptamine receptor 7 (HTR7, Homo sapiens, UniProt P34969)
# CTSB: Cathepsin B (CTSB, Homo sapiens, UniProt P07858)
# Oprd1: Delta-type opioid receptor (Oprd1, Rattus norvegicus, UniProt P33533)
Structure (SMILES),target,read-out,action,technique,notes,quantity,value
CC[C@H](C)[C@H](NC(=O)[C@H](CCCNC(=N)N)NC(=O)[C@H](CC(C)C)NC(=O)[C@@H](N)Cc1ccccc1)C(=O)N[C@@H](CCCNC(=N)N)C(=O)N1CCC[C@H]1C(=O)N[C@@H](CCCCN)C(=O)O,HTR7,cell-free assay,,radioligand,,Ki,> 10000 nM
CC(C)C[C@H]1C(=O)N2CCC[C@H]2[C@]2(O)O[C@](NC(=O)[C@@H]3C=C4c5cccc6[nH]c(Br)c(c56)C[C@H]4N(C)C3)(C(C)C)C(=O)N12,HTR7,ligand displacement,,radioligand,cell membranes,Ki,143 nM
CN(C(=O)[C@H](Cc1ccccc1)NC(=O)[C@@H](NC(=O)OCc1ccccc1)C(C)(C)C)N(C#N)CCC(N)=O,CTSB,enzyme activity,inhibitor,,,Ki,75 nM
N=C(N)NCCC[C@@H]1NC(=O)[C@H](Cc2ccc(O)cc2)NC(=O)[C@@H](CCCCN)NC(=O)[C@@H](Cc2ccccc2)NC1=O,Oprd1,ligand displacement,,radioligand,cell membranes,Ki,> 10000 nM
CCc1cccc(C)c1C[C@H](NC(=O)[C@@H](CCCNC(=N)N)NC(=O)[C@@H](N)Cc1c(C)cc(O)cc1C)C(=O)N[C@@H](CCCCN)C(N)=O,Oprd1,ligand displacement,,radioligand,cell membranes,Ki,50 nM
CC(C)C[C@H](NC(=O)[C@H](CCCCN)NC(=O)[C@@H]1CCCN1C(=O)[C@@H](N)CCCNC(=N)N)C(=O)N[C@@H](CCCCN)C(=O)O,HTR7,cell-free assay,,radioligand,,Ki,> 10000 nM
Cc1ccccc1Cc1ccc2c(c1)CN(C(=O)[C@@H](N)Cc1c(C)cc(O)cc1C)CC2,Oprd1,ligand displacement,,radioligand,cell membranes,Ki,5.8 nM
C[C@H](N)Cn1ncc2ccc3c(c21)CCCO3,HTR7,ligand displacement,,radioligand,,Ki,1160 nM
COC1=C(N)C(=O)c2nc(-c3nc(C(=O)O)c(C)c(-c4ccc(OC)c(OC)c4O)c3N)ccc2C1=O,"Sentrin-specific protease 1 (SENP1, Homo sapiens, UniProt Q9P0U3)",enzyme activity,inhibitor,fluorescence,,Ki,138 nM
Cc1cc(O)cc(C)c1C[C@H](N)C(=O)N[C@@H]1CCN(C(=O)c2ccccc2)c2ccc(Cc3cnc4ccccc4c3)cc21,Oprd1,GTPγS binding,antagonist,,cell membranes,Kb,8 nM
c1cncc(C2C3CCN2CC3)c1 (centres unmarked),"Neuronal acetylcholine receptor subunit alpha-4/beta-2 (Mus musculus, UniProt O70174+Q9ERK7)",ligand displacement,,radioligand,cell membranes,Ki,7.42 nM
COc1cc2oc(-c3ccc(O)c(O)c3)cc(=O)c2c(O)c1O,"Genome polyprotein, protease (ZIKV, UniProt A0A024B7W1)",enzyme activity,inhibitor,,,Ki,4500 nM
CC[C@H](NC(=O)OCc1ccccc1)C(=O)N[C@H](C(=O)N[C@@H](CC(C)C)C(=O)N(C)N(C#N)CCC(N)=O)C(C)(C)C,CTSB,enzyme activity,inhibitor,,,Ki,28.8 nM
Cc1cc(O)cc(C)c1C[C@H](N)C(=O)N1CCc2ccc(Cc3ccc(N)cc3)cc2C1,Oprd1,ligand displacement,,radioligand,cell membranes,Ki,3.1 nM
Cc1cc(O)cc(C)c1C[C@H](N)C(=O)N[C@H](CCCNC(=N)N)C(=O)N[C@@H](Cc1c[nH]c2ccccc12)C(=O)N[C@@H](CCCCN)C(N)=O,Oprd1,ligand displacement,,radioligand,cell membranes,Ki,186 nM
Cc1cc(O)cc(C)c1C[C@H](C)C(=O)N[C@@H]1C/C=C/CC[C@@H](C(N)=O)NC(=O)[C@H](Cc2ccccc2)NC(=O)[C@H](Cc2ccccc2)NC1=O,Oprd1,ligand displacement,,radioligand,cell membranes,Ki,35.3 nM
OC(c1ccc(F)cc1)C(F)(F)CCN1CCC(O)(c2ccc(Cl)cc2)CC1 (racemic),HTR7,cell-free assay,,radioligand,,Ki,2710 nM
